M1 ag parental: nonselective activator or artifact in parental CHO-K1 cells. Fluo-8 calcium fluorescence; scaled to maximal ATP response, vehicle zero. activation, % at 3 µM. 360,000 tested, 0.48% active; in the data active means activation above about 15%;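 further: untransfected CHO-K1 host cells lacking M1 receptor as counterscreen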
CHO-K1 Ca antag: counter-screen for M1 antagonists: effect in parental CHO-K1 cells; AID 602250; inhibition, % at 3 µM; 360,000 tested, 0.6% active; ATP-induced calcium, Fluo-8 fluorescence;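 active means inhibition above a per-plate cutoff, the plate's mean sample inhibition plus 3 SD, cut at about 24% in these data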;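 further: 0% = DMSO plus EC80 ATP and 100% = DMSO alone without ATP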
CHO parental Ca: signal in parental CHO cells, OX1R antagonist counter-screen. 330,000 tested, 0.63% active. inhibition, % at 5.6 µM. parental CHO-K1, ATP-induced calcium, Fluo-8 fluorescence. AID 463079;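 active means inhibition above that plate's mean sample inhibition plus 3 SD, cut at about 26% in these data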;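 further: 0% = ATP-challenged DMSO wells and 100% = DMSO wells without ATP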
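Test system: untransfected parental CHO cell line; also added: ATP stimulus; dosing: 5.6 µM, single dose; signal: calcium-sensitive Fluo-8 fluorescence; measure: percent inhibition of ATP-evoked calcium rise, normalized to controls; benchmarks: low control ATP plus DMSO, high control DMSO only; replication: one well per compound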
OX1R antag-1: blocks the human orexin 1 receptor; O43613; OX1R-expressing cells, FRET antagonist read-out; inhibition, % at 6.6 µM; 330,000 tested, 1.8% active; in the data active means inhibition mostly above about 38%, no sharp cut-off; inactive means mostly below about 40%;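 further: 0% = agonist challenge alone and 100% = reference antagonist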
Target sequence (O43613 whole entry, looked up): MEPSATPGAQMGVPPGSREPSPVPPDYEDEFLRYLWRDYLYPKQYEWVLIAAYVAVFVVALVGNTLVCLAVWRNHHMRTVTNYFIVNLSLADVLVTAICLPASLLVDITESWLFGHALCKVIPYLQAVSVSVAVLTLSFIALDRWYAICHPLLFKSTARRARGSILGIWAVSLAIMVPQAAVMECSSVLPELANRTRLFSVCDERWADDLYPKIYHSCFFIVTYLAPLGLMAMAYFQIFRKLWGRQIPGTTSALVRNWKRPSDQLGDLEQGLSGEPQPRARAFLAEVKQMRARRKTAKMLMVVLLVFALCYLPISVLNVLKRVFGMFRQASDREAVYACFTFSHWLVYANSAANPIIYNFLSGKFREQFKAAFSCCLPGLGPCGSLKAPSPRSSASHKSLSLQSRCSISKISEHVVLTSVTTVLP
M1 PAM parental: nonselective activator or artifact in parental CHO-K1 calcium assay. ATP EC20, Fluo-8 calcium fluorescence; 0% at ATP EC20, 100% at ATP max. 360,000 tested, 0.02% active. activation, % at 3 µM;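 active means activation above the run cutoff, the mean activation of all test compounds plus 3 SD, cut at about 40% in these data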;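 further: peak over basal fluorescence ratio in a 140 s read after ATP addition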
OX1R antag-2: blocks the human orexin 1 receptor; O43613; CHO/OX1R cells, Fluo-8 calcium fluorescence, orexin A; inhibition, % at 5 µM; 330,000 tested, 0.43% active;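 active means inhibition above its plate's threshold, mean inhibition of all tested compounds on the plate plus 3 SD, cut at about 37% in these data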;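 further: 0% = orexin A challenge wells and 100% = SB-334867-A antagonist wells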
Active calls of the source: *; . = not tested or not shown. Rows were chosen to be rich in hits. Some 2.9% of all compounds tested hit in one or more screens of this group.

SMILES	M1 ag parental	CHO-K1 Ca antag	CHO parental Ca	OX1R antag-1	M1 PAM parental	OX1R antag-2
Cc1cc(C)n(-c2ccccc2C#N)n1	5	25*	-6	0	-16	-6
Cc1ccc(N=Nc2ccc(O)c3ncccc23)cc1C	0	-12	9	3	14	2
O=C(Nc1ccc(N2CCCC(O)C2)cc1)c1snc2c(=O)[nH]cnc12 (centres undefined)	0	-18	0	40*	4	-5
CCOC(=O)c1c(-c2ncc(C(F)(F)F)cc2Cl)noc1C	0	7	-18	13	-9	-22
COc1ccc(C(=O)C2CCN(C(=S)NCCc3ccc(OC)c(OC)c3)CC2)cc1	18*	-6	-4	13	1	-12
CCOC(=O)c1c(C)oc2c1cc(O)c1ccccc12	3	16	-23	22	3	-15
CC(=O)Nc1cc(C(=O)CSc2nnc(C3CC3)n2C2CC2)ccc1O	0	-6	-3	9	-3	-13
CC(O)CNc1cc(N)c([N+](=O)[O-])cc1[N+](=O)[O-] (centres undefined)	0	-1	-1	73*	1	3
COc1ccc2cc3cc(C(=O)N4CCN(C5CCCCC5)CC4)oc3nc2c1	0	-16	-4	15	1	-9
N#CC1(NC(=O)CN2C(=O)c3ccc([N+](=O)[O-])cc3C2=O)CCCCC1	0	-5	-8	53*	10	-13
O=C1c2ccccc2C(=O)N1CCc1nc2ccccc2c(=O)n1-c1ccccn1	2	-6	-7	62*	19	-12
Cc1cc(C)cc(NC(=O)COc2coc(CN3CCc4ccccc43)cc2=O)c1	2	0	-17	16	11	-35
CCOC(=O)c1ccc(NCCc2ccc(OC)c(OC)c2)c(N)c1	3	-3	-17	21	15	-38
O=C(Cn1ncc(Cl)c(Cl)c1=O)N1CCN(S(=O)(=O)c2ccc3ccccc3c2)CC1	0	4	31*	17	3	36
Cc1c(C(=O)NNC(=O)c2ccccc2O)oc2ccccc12	0	26*	.	.	-14	.
COc1ccccc1-c1nnc(-c2ccc(N3CCOCC3)cc2)o1	2	-8	-8	75*	15	-10
Cc1cc(C(F)(F)F)c(C#N)c(SCC(=O)Nc2nc3ccccc3s2)n1	1	14	-11	74*	-13	22
COc1ccc2nc3cccc(OC)c3nc2c1	1	-10	-17	42*	2	-18
Cc1cc(NC(=O)c2ccc(C#N)cc2)on1	0	-4	0	25	11	-6
Cc1cc(C(=O)COC(=O)CCc2nc3ccccc3c(=O)[nH]2)c(C)n1CC1CCCO1 (centres undefined)	.	.	-10	9	.	-25
O=C(COC(=O)c1cnccn1)Nc1ccc(Cl)cn1	0	27*	14	8	-29	-2
CC1CCN(c2cc(N3CCOCC3)c(F)cc2[N+](=O)[O-])CC1	0	-15	-13	28	18	-25
O=C(Cn1cnc2ccccc2c1=O)N1CCN(c2ccccc2)CC1	0	-8	-11	21	-1	-35
CC(OC(=O)Cn1[nH]c(=O)c2ccccc2c1=O)C(=O)c1ccccc1 (centres undefined)	1	24*	-11	14	-30	-21
O=C(Cn1cc(Cl)ccc1=O)c1ccc(Cl)cc1	-1	24*	-7	6	-16	-15
SMILES	M1 ag parental	CHO-K1 Ca antag	CHO parental Ca	OX1R antag-1	M1 PAM parental	OX1R antag-2
CCCCC(C(=O)NC(C)c1ccccc1)C(=O)NC(C)c1ccccc1 (centres undefined)	3	4	-16	57*	-2	13
O=[N+]([O-])c1nn(-c2ccc3c(c2)OCCO3)n(O)c1=NCCCO	0	-10	5	74*	11	-19
O=C(CSc1ccc(S(=O)(=O)N2CCOCC2)cn1)Nc1ccc(OC(F)F)cc1	5	-13	-8	10	-5	6
CCCNc1nc(Nc2ccc(C)c(Cl)c2)c2cnn(C)c2n1	0	7	-17	3	8	-31
Cn1c(Sc2ccc(C(=O)O)cc2[N+](=O)[O-])nnc1-c1ccccc1	0	-6	0	57*	9	-6
Cc1c(C(=O)Nc2ccncc2)sc2nc(-c3ccc(F)cc3)cn12	11	3	77*	13	2	-5
N#Cc1cccc(C#N)c1Oc1ccc(S(=O)(=O)Nc2ccc(Cl)cc2)cc1	11	3	43*	13	0	13
O=C(Nc1cc2nn(-c3ccccc3)nc2cc1Cl)c1ccco1	0	-4	-3	21	0	-15
COCC1CCN(C(=O)c2ccc3nc(Cc4cccc(Cl)c4)oc3c2)CC1	4	-11	.	.	18	.
CC(=O)Nc1ccc(S(=O)(=O)NC2=C(N3CCN(Cc4ccccc4)CC3)C(=O)c3ccccc3C2=O)cc1	3	-12	-17	34	10	-18
CN(CC(=O)Nc1cccc(F)c1)C(=O)CCc1nc2cc(S(=O)(=O)N3CCOCC3)ccc2n1C	0	6	-13	-2	0	-5
O/N=C/c1cn(-c2ccccc2)nn1	0	4	-8	4	-11	-12
CC(NC(=O)COC(=O)/C=C/c1ccc(Cl)cc1)c1ccccc1 (centres undefined)	1	-1	-2	13	6	-10
COc1ccc(OCC(=O)Nc2cccc3ncccc23)cc1	4	26*	-11	10	-7	-27
N#CCCN(C(=O)COC(=O)c1ccc(Cl)nc1)c1ccc2c(c1)OCCO2	0	13	.	.	-1	.
COCC(C)n1c(SC(C)C(=O)NC2CCCCC2C)nc2ccccc2c1=O (centres undefined)	0	-4	-17	14	9	-23
CCOC(=O)/C(N=Nc1ccc2c(c1)OCO2)=C(\C)O	0	-3	-18	24	14	-14
O=C(NCc1ccccc1)c1cccc(COc2ccccc2Cl)c1	1	4	57*	41	6	21
Cc1nc2ccc(-c3nc4ccc(N)cc4[nH]3)cc2[nH]1	0	-9	-7	12	20	-14
C#CCOc1ccc(/C=C2/C(=O)ON=C2C)cc1Br	0	-11	-1	-6	22	3
O=C(Nc1ccccc1C(=O)Nc1nnc(C(F)(F)F)s1)c1ccccc1Cl	28*	27*	54*	80*	-25	37*
O=C(O)CCC(=O)Nc1ccc(S(=O)(=O)N2CCCC2)cc1	0	25*	6	11	-7	-1
